Experimental data as given in ChEMBL document CHEMBL1821616, “New insights into the structural requirements for pro-apoptotic agents based on 2,4-diaminoquinazoline, 2,4-diaminopyrido[2,3-d]pyrimidine and 2,4-diaminopyrimidine derivatives” (Eur J Med Chem, 2011).
Activity calls are given as the source filed them. The calls are words filed in the database; no cut-off is given here.

What was measured:
T-24 [1] = test: Cytotoxicity against human T24 cells after 72 hrs by neutral red dye assay; format: functional, cell-based; conditions: T-24, 72 h
Method in brief: (§1)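 Human tumour cells were grown as monolayers with 10% FBS and penicillin/streptomycin at 37 °C in 5% CO2 (HT-29 and T-24 in McCoy's, MDA-MB-231 in Leibovitz). They were exposed to compound in DMSO (≤0.5% v/v final) at screening concentrations of 20 and 100 μM for 72 h and read by neutral red uptake. Survival is relative to cells given DMSO only, in triplicate.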

HT-29 [2] = test: Induction of apoptosis in human HT-29 cells assessed as DNA fragmentation after 48 hrs by ELISA relative to control; format: functional
Method in brief: (§2)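 DNA fragmentation was measured with the Cell Death Detection ELISA Plus kit after treatment of cultured tumour cells. The signal is expressed relative to untreated control cultures, which are set to 1.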

MDA-MB-231 [3] = test: Induction of apoptosis in human MDA-MB-231 cells assessed as DNA fragmentation after 24 hrs by ELISA relative to control; format: functional; method in brief: as §2
HT-29 [4] = test: Cytotoxicity against human HT-29 cells after 72 hrs by neutral red dye assay; format: functional, cell-based; conditions: HT-29, 72 h; method in brief: as §1
T-24 [5] = test: Cytotoxicity against human T24 cells assessed as cell survival at 100 uM after 72 hrs by neutral red dye assay; format: functional; conditions: T-24, 72 h, read-out: Survival
Method in brief: (§3)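 HT-29 and T-24 cells were grown in McCoy's medium and MDA-MB-231 in Leibovitz, each with 10% FBS plus penicillin/streptomycin, as monolayers at 37 °C in 5% CO2. Compounds in DMSO (≤0.5% v/v final) were applied for 72 h. Survival was read by neutral red uptake against 0.5% DMSO-treated cells, as the mean of triplicates.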

MDA-MB-231 [6] = test: Cytotoxicity against human MDA-MB-231 cells assessed as cell survival at 100 uM after 72 hrs by neutral red dye assay; format: functional; conditions: MDA-MB-231, 72 h, read-out: Survival; method in brief: as §3
T-24 [7] = test: Induction of apoptosis in human T24 cells assessed as DNA fragmentation after 48 hrs by ELISA relative to control; format: functional; method in brief: as §2
HT-29 [8] = test: Cytotoxicity against human HT-29 cells assessed as cell survival at 100 uM after 72 hrs by neutral red dye assay; format: functional; conditions: HT-29, 72 h, read-out: Survival; method in brief: as §3
MDA-MB-231 [9] = test: Cytotoxicity against human MDA-MB-231 cells after 72 hrs by neutral red dye assay; format: functional, cell-based; conditions: MDA-MB-231, 72 h; method in brief: as §1
[10] = Cytotoxicity against human CRL11233 cells assessed as cell survival at 20 to 100 uM after 72 hrs by neutral red dye assay; format: cell-based; conditions: read-out: Survival
Method in brief: (§4)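 The non-tumoral lines were grown with 10% FBS plus penicillin/streptomycin, as monolayers at 37 °C in 5% CO2: CRL-8799 in MEG medium and CRL-11233 in BEGM. Compounds in DMSO (≤0.5% v/v final) were applied for 72 h. Survival was read by neutral red uptake against 0.5% DMSO solvent-treated controls, as the mean of triplicates.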

[11] = Cytotoxicity against human CRL8799 cells assessed as cell survival at 20 to 100 uM after 72 hrs by neutral red dye assay; format: cell-based; conditions: read-out: Survival; method in brief: as §4
HT-29 [12] = test: Induction of apoptosis in human HT-29 cells assessed as caspase3 activation at IC50 after 48 hrs by FACS analysis relative to control; format: functional
Method in brief: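 Active caspase-3 was detected by flow cytometry with a FITC anti-active-caspase-3 antibody kit, with readings at 14, 24 and 48 h. Treated cells were compared with untreated control cells. Results are scored as (+) for an increase of about 50% and (++) for a larger rise.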

SMILES	IC50 (T-24 [1])	Activity (HT-29 [2])	fold change (FC) (MDA-MB-231 [3])	IC50 (HT-29 [4])	viability at 100 µM (T-24 [5])	viability at 100 µM (MDA-MB-231 [6])	Activity (T-24 [7])	viability at 100 µM (HT-29 [8])	IC50 (MDA-MB-231 [9])	viability at 72 h, up to 100 µM [10]	fold change (FC) (HT-29 [2])	Activity (MDA-MB-231 [3])	fold change (FC) (T-24 [7])	viability at 72 h, up to 100 µM [11]	Activity (HT-29 [12])
CCCCNc1nc(SC(C)C)nc2ncccc12	12.3 µM	inactive	1.3	32.1 µM	< 45%	< 45%	inactive	< 45%	15.7 µM	–	–	–	–	–	–
Brc1ccc(CCNc2nc(NCCc3ccc(Br)cc3)c3cccnc3n2)cc1	11.5 µM	–	–	4.1 µM	< 45%	< 45%	–	< 45%	2.7 µM	100%	7.2	inactive	1.5	90%	–
c1ccc2c(CCNc3nc(NCCc4c[nH]c5ccccc45)c4cccnc4n3)c[nH]c2c1	7.7 µM	–	–	3 µM	< 45%	< 45%	inactive	< 45%	5.1 µM	–	3	inactive	–	56%	75%
CCCNc1nc(NCCC)c2ccccc2n1	28.9 µM	inactive	–	18.9 µM	< 45%	< 45%	–	< 45%	4.43 µM	66%	–	inactive	2	0%	–
CCCCCCNc1nc(SCCCCC)nc2ncccc12	18.5 µM	inactive	–	18.4 µM	< 45%	< 45%	inactive	< 45%	9 µM	–	–	–	–	–	–
COc1ccc(CNc2ccnc(NCc3ccc(OC)cc3)n2)cc1	18.7 µM	–	2.4	12.6 µM	< 45%	< 45%	–	< 45%	1.5 µM	–	1.9	–	1.5	0%	–
Clc1ccc(CNc2ccnc(NCc3ccc(Cl)cc3)n2)cc1	8.5 µM	–	2.2	9.8 µM	< 45%	< 45%	inactive	< 45%	2 µM	–	2.7	–	–	0%	–
CCCCCCNc1nc(NCCCCCC)c2ccccc2n1	23.3 µM	inactive	–	5.81 µM	< 45%	< 45%	inactive	< 45%	7.56 µM	0%	–	inactive	–	2%	–
Cc1ccc(CNc2nc(NCc3ccc(C)cc3)c3ccccc3n2)cc1	15.4 µM	–	–	4.42 µM	< 45%	< 45%	–	< 45%	5.47 µM	33%	5.2	inactive	4.3	13%	–
CCCCCCNc1nc(NCCCCCC)c2cccnc2n1	4.6 µM	–	–	4.23 µM	< 45%	< 45%	–	< 45%	2.1 µM	–	–	–	–	–	–
Cc1ccc(CNc2ccnc(NCc3ccc(C)cc3)n2)cc1	22.2 µM	–	1.5	14.9 µM	< 45%	< 45%	–	< 45%	19.1 µM	1%	2	–	4.8	6%	–
CCCCCNc1nc(NCCCCC)c2cccnc2n1	0.7 µM	–	2.8	0.58 µM	< 45%	< 45%	–	< 45%	1.2 µM	54%	0.9	–	4.4	100%	–
CCCCNc1nc(NCCCC)c2ccccc2n1	19.3 µM	–	–	6.96 µM	< 45%	< 45%	inactive	< 45%	1.09 µM	1%	1.5	inactive	–	4%	–
Clc1ccc(CNc2nc(NCc3ccc(Cl)cc3)c3cccnc3n2)cc1	11 µM	inactive	1.3	15 µM	< 45%	< 45%	–	< 45%	8.3 µM	100%	–	–	1.9	0%	–
c1ccc(CCNc2ccnc(NCCc3ccccc3)n2)cc1	9.14 µM	inactive	1.3	6.97 µM	< 45%	< 45%	–	< 45%	3.01 µM	5%	–	–	1.2	5%	–
CCCCCCCNc1nc(SC(C)C)nc2ncccc12	8 µM	inactive	–	24.4 µM	< 45%	< 45%	–	< 45%	7 µM	–	–	–	1.5	–	–
CCNc1nc(SCC)nc2ncccc12	20.1 µM	inactive	2	26.2 µM	< 45%	< 45%	–	< 45%	18.7 µM	–	–	–	1.3	–	–
CCCCCCNc1nc(SC(C)C)nc2ncccc12	15.8 µM	–	2.9	20.2 µM	< 45%	< 45%	–	< 45%	4.5 µM	–	–	–	1.6	–	–
CCCCNc1nc(SCCCC)nc2ncccc12	10.6 µM	inactive	–	13.6 µM	< 45%	< 45%	–	< 45%	8.4 µM	–	–	–	3.7	–	–
CCCCCCNc1nc(SCC)nc2ncccc12	5.9 µM	–	3.3	22.5 µM	< 45%	< 45%	–	< 45%	1.4 µM	–	8.1	–	1.5	–	75%
Cc1ccc(CNc2nc(NCc3ccc(C)cc3)c3cccnc3n2)cc1	5 µM	inactive	4	7.5 µM	< 45%	< 45%	–	< 45%	3.2 µM	100%	–	–	2.7	95%	–
CCCCNc1nc(SCC)nc2ncccc12	20.9 µM	–	2.2	25.3 µM	< 45%	< 45%	–	< 45%	9.2 µM	–	1.2	–	1.5	–	–
Clc1ccc(CNc2nc(NCc3ccc(Cl)cc3)c3ccccc3n2)cc1	6.41 µM	inactive	–	5.89 µM	< 45%	< 45%	–	< 45%	4.26 µM	0%	–	inactive	2	0%	–
